Assay results published in the M2OR odorant receptor database.

Tests used:
Conditions in all cases: stereoisomer not certain
OR3A4P (Homo sapiens) = biological target: T1, OR3A4P (Homo sapiens) (UniProt P47883)
T1 sequence (whole entry): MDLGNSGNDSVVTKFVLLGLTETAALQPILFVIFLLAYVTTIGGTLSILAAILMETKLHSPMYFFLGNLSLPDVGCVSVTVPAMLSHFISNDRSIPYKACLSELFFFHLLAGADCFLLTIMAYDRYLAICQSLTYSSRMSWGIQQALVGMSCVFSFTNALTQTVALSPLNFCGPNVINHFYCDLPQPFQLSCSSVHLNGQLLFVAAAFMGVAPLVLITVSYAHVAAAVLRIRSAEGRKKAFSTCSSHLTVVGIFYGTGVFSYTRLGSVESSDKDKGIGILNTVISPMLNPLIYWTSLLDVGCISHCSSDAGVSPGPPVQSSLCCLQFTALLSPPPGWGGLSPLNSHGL
Method in brief: (§1)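 Each entry records the cell line, G-protein, co-transfected protein and tags used. Methods varied with the source, often transient luciferase assays in mammalian cell lines. A receptor–molecule pair is called responsive (active) if the original authors judged its signal statistically different from baseline and non-responsive (inactive) otherwise.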

OR4A15 (Homo sapiens) = OR4A15 (Homo sapiens) (UniProt Q8NGL6)
OR4A15 (Homo sapiens), sequence (Q8NGL6 whole entry): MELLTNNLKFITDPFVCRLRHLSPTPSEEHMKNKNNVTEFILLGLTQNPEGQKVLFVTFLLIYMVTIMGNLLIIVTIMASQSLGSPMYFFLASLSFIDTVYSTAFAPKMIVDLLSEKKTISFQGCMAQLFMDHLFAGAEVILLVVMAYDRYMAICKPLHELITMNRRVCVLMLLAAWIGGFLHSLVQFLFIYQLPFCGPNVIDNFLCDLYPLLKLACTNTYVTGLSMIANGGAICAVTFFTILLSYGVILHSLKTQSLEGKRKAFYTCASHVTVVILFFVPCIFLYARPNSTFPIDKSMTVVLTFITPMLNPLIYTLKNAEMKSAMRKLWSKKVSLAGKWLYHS
Method in brief: as §1

OR4A16 (Homo sapiens) = biological target: T2, OR4A16 (Homo sapiens) (UniProt Q8NH70)
T2 sequence (whole entry): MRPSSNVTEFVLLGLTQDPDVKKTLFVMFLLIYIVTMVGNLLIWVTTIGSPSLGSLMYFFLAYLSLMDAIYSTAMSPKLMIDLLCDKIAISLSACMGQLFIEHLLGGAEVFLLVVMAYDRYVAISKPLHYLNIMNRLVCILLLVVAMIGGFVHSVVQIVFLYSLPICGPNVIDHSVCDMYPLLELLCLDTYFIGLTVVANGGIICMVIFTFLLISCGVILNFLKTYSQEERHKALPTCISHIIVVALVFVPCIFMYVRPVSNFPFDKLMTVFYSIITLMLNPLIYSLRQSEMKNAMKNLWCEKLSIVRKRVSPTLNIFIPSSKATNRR
Method in brief: as §1

OR4A47 (Homo sapiens) = biological target: T3, OR4A47 (Homo sapiens) (UniProt Q6IF82)
T3 sequence (whole entry): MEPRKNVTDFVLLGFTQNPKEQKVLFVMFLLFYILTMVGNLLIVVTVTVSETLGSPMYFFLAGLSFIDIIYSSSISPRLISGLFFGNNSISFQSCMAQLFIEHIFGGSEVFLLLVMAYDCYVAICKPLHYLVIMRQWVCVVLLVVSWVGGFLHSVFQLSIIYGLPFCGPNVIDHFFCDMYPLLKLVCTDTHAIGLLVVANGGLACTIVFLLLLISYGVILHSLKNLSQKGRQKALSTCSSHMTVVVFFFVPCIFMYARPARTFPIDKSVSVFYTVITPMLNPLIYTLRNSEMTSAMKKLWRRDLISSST
Method in brief: as §1

OR4A5 (Homo sapiens) = biological target: T4, OR4A5 (Homo sapiens) (UniProt Q8NH83)
T4 sequence (whole entry): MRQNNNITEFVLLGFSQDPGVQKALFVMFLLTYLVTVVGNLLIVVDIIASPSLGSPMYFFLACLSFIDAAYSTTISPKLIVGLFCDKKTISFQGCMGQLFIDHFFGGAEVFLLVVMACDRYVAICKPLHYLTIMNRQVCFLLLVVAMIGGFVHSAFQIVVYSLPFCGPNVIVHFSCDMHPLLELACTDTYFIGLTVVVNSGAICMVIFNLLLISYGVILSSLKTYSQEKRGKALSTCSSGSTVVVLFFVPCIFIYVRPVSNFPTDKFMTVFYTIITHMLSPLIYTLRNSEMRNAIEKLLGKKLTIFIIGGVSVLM
Method in brief: as §1

OR4B1 (Homo sapiens) = biological target: T5, OR4B1 (Homo sapiens) (UniProt Q8NGF8)
T5 sequence (whole entry): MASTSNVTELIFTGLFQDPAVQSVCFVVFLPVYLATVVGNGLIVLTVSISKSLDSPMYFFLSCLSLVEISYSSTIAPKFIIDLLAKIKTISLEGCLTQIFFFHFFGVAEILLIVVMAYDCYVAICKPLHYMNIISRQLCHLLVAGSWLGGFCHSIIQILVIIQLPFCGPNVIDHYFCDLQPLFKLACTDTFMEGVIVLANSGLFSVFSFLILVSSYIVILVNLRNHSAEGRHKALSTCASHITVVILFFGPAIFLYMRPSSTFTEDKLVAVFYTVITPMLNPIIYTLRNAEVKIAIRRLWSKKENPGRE
Method in brief: as §1

OR4C11 (Homo sapiens) = biological target: T6, OR4C11 (Homo sapiens) (UniProt Q6IEV9)
T6 sequence (whole entry): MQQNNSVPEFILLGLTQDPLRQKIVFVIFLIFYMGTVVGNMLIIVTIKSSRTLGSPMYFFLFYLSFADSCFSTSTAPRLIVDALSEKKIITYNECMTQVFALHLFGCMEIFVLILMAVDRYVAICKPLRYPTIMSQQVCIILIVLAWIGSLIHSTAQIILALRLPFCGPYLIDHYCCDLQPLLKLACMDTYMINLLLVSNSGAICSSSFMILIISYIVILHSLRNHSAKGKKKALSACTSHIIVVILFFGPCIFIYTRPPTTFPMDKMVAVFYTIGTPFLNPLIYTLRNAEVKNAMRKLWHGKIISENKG
Method in brief: as §1

OR4C12 (Homo sapiens) = OR4C12 (Homo sapiens) (UniProt Q96R67)
OR4C12 (Homo sapiens), sequence (Q96R67 whole entry): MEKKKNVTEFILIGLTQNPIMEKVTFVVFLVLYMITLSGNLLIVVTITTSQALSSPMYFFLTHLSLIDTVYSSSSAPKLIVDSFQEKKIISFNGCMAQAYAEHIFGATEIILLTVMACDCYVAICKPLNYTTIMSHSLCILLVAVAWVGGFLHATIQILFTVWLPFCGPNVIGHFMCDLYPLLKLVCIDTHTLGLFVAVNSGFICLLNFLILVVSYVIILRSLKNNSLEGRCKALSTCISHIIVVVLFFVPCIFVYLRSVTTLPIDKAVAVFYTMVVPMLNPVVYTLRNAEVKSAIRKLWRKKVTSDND
Method in brief: as §1

OR3A3 T48I L132F = test system: T7, OR3A3 T48I L132F
T7 sequence (whole entry): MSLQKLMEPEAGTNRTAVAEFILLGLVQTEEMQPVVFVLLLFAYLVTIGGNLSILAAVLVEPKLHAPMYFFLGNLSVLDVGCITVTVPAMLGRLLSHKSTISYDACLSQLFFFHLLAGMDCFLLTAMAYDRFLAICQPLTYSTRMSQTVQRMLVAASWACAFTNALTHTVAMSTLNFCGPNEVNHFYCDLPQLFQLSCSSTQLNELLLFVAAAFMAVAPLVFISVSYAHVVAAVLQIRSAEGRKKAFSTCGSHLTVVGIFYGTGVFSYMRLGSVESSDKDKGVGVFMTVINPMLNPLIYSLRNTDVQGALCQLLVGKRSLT
Method in brief: as §1

OR4A8 (Homo sapiens) = OR4A8 (Homo sapiens) (UniProt P0C604)
OR4A8 (Homo sapiens), sequence (P0C604 whole entry): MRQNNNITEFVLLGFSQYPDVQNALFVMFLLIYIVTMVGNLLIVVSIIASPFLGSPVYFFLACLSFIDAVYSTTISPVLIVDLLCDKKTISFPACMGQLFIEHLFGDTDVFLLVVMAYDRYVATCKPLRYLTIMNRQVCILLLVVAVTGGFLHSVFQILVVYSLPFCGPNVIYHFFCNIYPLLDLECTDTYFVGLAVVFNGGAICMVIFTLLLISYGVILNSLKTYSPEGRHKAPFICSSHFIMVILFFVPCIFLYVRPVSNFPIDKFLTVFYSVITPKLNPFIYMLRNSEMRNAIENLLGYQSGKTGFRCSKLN
Method in brief: as §1

## CCCCCC(=O)C(C)C(C)=O (stereo not given)
OR3A4P (Homo sapiens)
  odorant receptor agonist call: inactive
OR4A15 (Homo sapiens)
  odorant receptor agonist call: inactive
OR4A16 (Homo sapiens)
  odorant receptor agonist call: inactive
OR4A47 (Homo sapiens)
  odorant receptor agonist call: inactive
OR4A5 (Homo sapiens)
  odorant receptor agonist call: inactive
OR4B1 (Homo sapiens)
  odorant receptor agonist call: inactive
OR4C11 (Homo sapiens)
  odorant receptor agonist call: inactive
OR4C12 (Homo sapiens)
  odorant receptor agonist call: inactive

## CCC(S)C(C)CO (stereo not given)
OR3A4P (Homo sapiens)
  odorant receptor agonist call: inactive
OR4A15 (Homo sapiens)
  odorant receptor agonist call: inactive
OR4A16 (Homo sapiens)
  odorant receptor agonist call: inactive
OR4A47 (Homo sapiens)
  odorant receptor agonist call: inactive
OR4A5 (Homo sapiens)
  odorant receptor agonist call: inactive
OR4B1 (Homo sapiens)
  odorant receptor agonist call: inactive
OR4C11 (Homo sapiens)
  odorant receptor agonist call: inactive
OR4C12 (Homo sapiens)
  odorant receptor agonist call: inactive

## CCCC(S)CCOC(C)=O (stereo not given)
OR3A3 T48I L132F
  odorant receptor agonist call: inactive
OR4A15 (Homo sapiens)
  odorant receptor agonist call: inactive
OR4A16 (Homo sapiens)
  odorant receptor agonist call: inactive
OR4A47 (Homo sapiens)
  odorant receptor agonist call: inactive
OR4A5 (Homo sapiens)
  odorant receptor agonist call: inactive
OR4B1 (Homo sapiens)
  odorant receptor agonist call: inactive
OR4C11 (Homo sapiens)
  odorant receptor agonist call: inactive
OR4C12 (Homo sapiens)
  odorant receptor agonist call: inactive

## CCC1OC(=O)C(O)=C1C (stereo not given)
OR3A3 T48I L132F
  odorant receptor agonist call: inactive
OR4A15 (Homo sapiens)
  odorant receptor agonist call: inactive
OR4A16 (Homo sapiens)
  odorant receptor agonist call: inactive
OR4A47 (Homo sapiens)
  odorant receptor agonist call: inactive
OR4A5 (Homo sapiens)
  odorant receptor agonist call: inactive
OR4B1 (Homo sapiens)
  odorant receptor agonist call: inactive
OR4C11 (Homo sapiens)
  odorant receptor agonist call: inactive
OR4C12 (Homo sapiens)
  odorant receptor agonist call: inactive

## CCC1OC(C)=C(O)C1=O (stereo not given)
OR3A3 T48I L132F
  odorant receptor agonist call: inactive
OR4A15 (Homo sapiens)
  odorant receptor agonist call: inactive
OR4A16 (Homo sapiens)
  odorant receptor agonist call: inactive
OR4A47 (Homo sapiens)
  odorant receptor agonist call: inactive
OR4A5 (Homo sapiens)
  odorant receptor agonist call: inactive
OR4B1 (Homo sapiens)
  odorant receptor agonist call: inactive
OR4C11 (Homo sapiens)
  odorant receptor agonist call: inactive
OR4C12 (Homo sapiens)
  odorant receptor agonist call: inactive

## CC(=O)c1c(C)c([N+](=O)[O-])c(C(C)(C)C)c([N+](=O)[O-])c1C
OR4A15 (Homo sapiens)
  odorant receptor agonist call: inactive
OR4A16 (Homo sapiens)
  odorant receptor agonist call: inactive
OR4A47 (Homo sapiens)
  odorant receptor agonist call: inactive
OR4A5 (Homo sapiens)
  odorant receptor agonist call: inactive
OR4A8 (Homo sapiens)
  odorant receptor agonist call: inactive
OR4B1 (Homo sapiens)
  odorant receptor agonist call: inactive
OR4C11 (Homo sapiens)
  odorant receptor agonist call: inactive
OR4C12 (Homo sapiens)
  odorant receptor agonist call: inactive

## CCCCC(S)C(C)CO (stereo not given)
OR3A4P (Homo sapiens)
  odorant receptor agonist call: inactive
OR4A15 (Homo sapiens)
  odorant receptor agonist call: inactive
OR4A16 (Homo sapiens)
  odorant receptor agonist call: inactive
OR4A47 (Homo sapiens)
  odorant receptor agonist call: inactive
OR4A5 (Homo sapiens)
  odorant receptor agonist call: inactive
OR4B1 (Homo sapiens)
  odorant receptor agonist call: inactive
OR4C11 (Homo sapiens)
  odorant receptor agonist call: inactive
OR4C12 (Homo sapiens)
  odorant receptor agonist call: inactive

## CC(CO)CS (stereo not given)
OR3A4P (Homo sapiens)
  odorant receptor agonist call: inactive
OR4A15 (Homo sapiens)
  odorant receptor agonist call: inactive
OR4A16 (Homo sapiens)
  odorant receptor agonist call: inactive
OR4A47 (Homo sapiens)
  odorant receptor agonist call: inactive
OR4A5 (Homo sapiens)
  odorant receptor agonist call: inactive
OR4B1 (Homo sapiens)
  odorant receptor agonist call: inactive
OR4C11 (Homo sapiens)
  odorant receptor agonist call: inactive
OR4C12 (Homo sapiens)
  odorant receptor agonist call: inactive

## CC1=NC(C)C(C)S1 (stereo not given)
OR3A3 T48I L132F
  odorant receptor agonist call: inactive
OR4A15 (Homo sapiens)
  odorant receptor agonist call: inactive
OR4A16 (Homo sapiens)
  odorant receptor agonist call: inactive
OR4A47 (Homo sapiens)
  odorant receptor agonist call: inactive
OR4A5 (Homo sapiens)
  odorant receptor agonist call: inactive
OR4B1 (Homo sapiens)
  odorant receptor agonist call: inactive
OR4C11 (Homo sapiens)
  odorant receptor agonist call: inactive
OR4C12 (Homo sapiens)
  odorant receptor agonist call: inactive

## CCCCCC(S)C(C)CO (stereo not given)
OR3A4P (Homo sapiens)
  odorant receptor agonist call: inactive
OR4A15 (Homo sapiens)
  odorant receptor agonist call: inactive
OR4A16 (Homo sapiens)
  odorant receptor agonist call: active
OR4A47 (Homo sapiens)
  odorant receptor agonist call: inactive
OR4A5 (Homo sapiens)
  odorant receptor agonist call: inactive
OR4B1 (Homo sapiens)
  odorant receptor agonist call: inactive
OR4C11 (Homo sapiens)
  odorant receptor agonist call: inactive
OR4C12 (Homo sapiens)
  odorant receptor agonist call: inactive

## Cc1cnc(C)c(C)n1
OR3A3 T48I L132F
  odorant receptor agonist call: inactive
OR4A15 (Homo sapiens)
  odorant receptor agonist call: inactive
OR4A16 (Homo sapiens)
  odorant receptor agonist call: inactive
OR4A47 (Homo sapiens)
  odorant receptor agonist call: inactive
OR4A5 (Homo sapiens)
  odorant receptor agonist call: inactive
OR4B1 (Homo sapiens)
  odorant receptor agonist call: inactive
OR4C11 (Homo sapiens)
  odorant receptor agonist call: inactive
OR4C12 (Homo sapiens)
  odorant receptor agonist call: inactive

## CCCCCCC=CCCC=O
OR3A3 T48I L132F
  odorant receptor agonist call: inactive
OR4A15 (Homo sapiens)
  odorant receptor agonist call: inactive
OR4A16 (Homo sapiens)
  odorant receptor agonist call: inactive
OR4A47 (Homo sapiens)
  odorant receptor agonist call: inactive
OR4A5 (Homo sapiens)
  odorant receptor agonist call: inactive
OR4B1 (Homo sapiens)
  odorant receptor agonist call: inactive
OR4C11 (Homo sapiens)
  odorant receptor agonist call: inactive
OR4C12 (Homo sapiens)
  odorant receptor agonist call: inactive

## CC1=C(O)C(=O)OC1C (stereo not given)
OR3A3 T48I L132F
  odorant receptor agonist call: inactive
OR4A15 (Homo sapiens)
  odorant receptor agonist call: inactive
OR4A16 (Homo sapiens)
  odorant receptor agonist call: inactive
OR4A47 (Homo sapiens)
  odorant receptor agonist call: inactive
OR4A5 (Homo sapiens)
  odorant receptor agonist call: inactive
OR4B1 (Homo sapiens)
  odorant receptor agonist call: inactive
OR4C11 (Homo sapiens)
  odorant receptor agonist call: inactive
OR4C12 (Homo sapiens)
  odorant receptor agonist call: inactive

## CC1=C(O)C(=O)C(C)O1 (stereo not given)
OR3A3 T48I L132F
  odorant receptor agonist call: inactive
OR4A15 (Homo sapiens)
  odorant receptor agonist call: inactive
OR4A16 (Homo sapiens)
  odorant receptor agonist call: inactive
OR4A47 (Homo sapiens)
  odorant receptor agonist call: inactive
OR4A5 (Homo sapiens)
  odorant receptor agonist call: inactive
OR4B1 (Homo sapiens)
  odorant receptor agonist call: inactive
OR4C11 (Homo sapiens)
  odorant receptor agonist call: inactive
OR4C12 (Homo sapiens)
  odorant receptor agonist call: inactive

## CC1CCCCCCCCCCCCC(=O)C1 (stereo not given)
OR4A15 (Homo sapiens)
  odorant receptor agonist call: inactive
OR4A16 (Homo sapiens)
  odorant receptor agonist call: inactive
OR4A47 (Homo sapiens)
  odorant receptor agonist call: inactive
OR4A5 (Homo sapiens)
  odorant receptor agonist call: inactive
OR4A8 (Homo sapiens)
  odorant receptor agonist call: inactive
OR4B1 (Homo sapiens)
  odorant receptor agonist call: inactive
OR4C11 (Homo sapiens)
  odorant receptor agonist call: inactive
OR4C12 (Homo sapiens)
  odorant receptor agonist call: inactive
